Assays:
Human PDE10A2 = Human PDE10A2 (Homo sapiens, UniProt Q9Y233); assay: PDE10A fluorescence polarization; type: biochemical
[1] = tested on: novel objection recognition in rats; assay: Novel objection recognition assay; type: in vivo; conditions: for novel objection recognition: rats, vs vehicle, p <0.05
In short: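 Rats dosed orally with test compound; donepezil 0.56 mg/kg as reference. Plasma was taken 1 h post dose at the end of the behavioral study (n = 4/group). Striatal PDE10A occupancy was derived from these end-of-study plasma exposures. Significance was tested against vehicle.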

[2] = tested on: circulating levels of prolactin; assay: Circulating prolactin in rats; type: in vivo; conditions: data not shown
[3] = tested on: MK-801-induced locomotor activity in rats; assay: MK-801-induced psychomotor; type: in vivo; conditions: MK-801 model, striatal occupancy derived from plasma exposures
[4] = tested on: acute episode of schizophrenia; conditions: patients experiencing an acute episode of schizophrenia; cited from earlier work
5-strain Ames test = assay: Microbial mutagenesis assay; type: cell-based
[5] = tested on: Chinese hamster ovary cells; assay: Assay for chromosomal aberrations; type: cell-based
Weight gain in rats = type: in vivo; conditions: data not shown
PDE10A = target: T1, PDE10A (Rattus norvegicus, UniProt Q9QYJ6); assay: In vivo PDE10A enzyme occupancy in rat striatum with [3H]MK-8193; set-up: species or system Wistar–Hannover rats
T1 sequence (Q9QYJ6 1-794): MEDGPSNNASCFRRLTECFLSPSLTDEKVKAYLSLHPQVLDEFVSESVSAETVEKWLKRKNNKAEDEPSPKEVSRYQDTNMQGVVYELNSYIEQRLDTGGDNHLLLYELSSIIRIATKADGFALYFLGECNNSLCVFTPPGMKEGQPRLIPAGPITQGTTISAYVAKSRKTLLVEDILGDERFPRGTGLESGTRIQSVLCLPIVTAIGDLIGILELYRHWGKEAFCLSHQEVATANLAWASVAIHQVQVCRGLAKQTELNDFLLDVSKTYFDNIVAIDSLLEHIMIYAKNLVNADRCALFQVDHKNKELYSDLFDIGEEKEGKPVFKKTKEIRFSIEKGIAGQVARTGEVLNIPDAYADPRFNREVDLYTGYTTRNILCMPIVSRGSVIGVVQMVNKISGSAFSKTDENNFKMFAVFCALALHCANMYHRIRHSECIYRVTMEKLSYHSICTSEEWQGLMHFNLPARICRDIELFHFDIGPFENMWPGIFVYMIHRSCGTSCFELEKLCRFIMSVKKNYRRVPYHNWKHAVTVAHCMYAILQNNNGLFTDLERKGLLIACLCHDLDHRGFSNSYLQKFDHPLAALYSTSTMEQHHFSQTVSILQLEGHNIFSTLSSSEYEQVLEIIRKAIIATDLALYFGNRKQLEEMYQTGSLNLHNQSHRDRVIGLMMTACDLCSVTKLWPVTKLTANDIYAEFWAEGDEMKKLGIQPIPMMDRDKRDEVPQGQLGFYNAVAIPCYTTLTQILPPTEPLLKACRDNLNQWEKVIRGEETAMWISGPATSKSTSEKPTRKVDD

catalepsy in the rats = assay: Catalepsy in rats; type: in vivo; conditions: compared with atypical antipsychotics, data not shown
Iks = Iks (Homo sapiens, UniProt P51787); assay: Ion channel profile, Iks; type: cell-based
Passive permeability = type: in vitro ADME; conditions: not told
[6] = target: full length human PDE10A2 (Homo sapiens, UniProt Q9Y233); assay: Surface plasmon resonance binding kinetics; conditions: SPR
[7] = tested on: other PDE enzyme families (PDE1–PDE11); assay: PDE selectivity over the other PDE enzyme families; type: biochemical; conditions: tables 1 and 2; over other PDEs

Sequence of Human PDE10A2 (Q9Y233 267-1055): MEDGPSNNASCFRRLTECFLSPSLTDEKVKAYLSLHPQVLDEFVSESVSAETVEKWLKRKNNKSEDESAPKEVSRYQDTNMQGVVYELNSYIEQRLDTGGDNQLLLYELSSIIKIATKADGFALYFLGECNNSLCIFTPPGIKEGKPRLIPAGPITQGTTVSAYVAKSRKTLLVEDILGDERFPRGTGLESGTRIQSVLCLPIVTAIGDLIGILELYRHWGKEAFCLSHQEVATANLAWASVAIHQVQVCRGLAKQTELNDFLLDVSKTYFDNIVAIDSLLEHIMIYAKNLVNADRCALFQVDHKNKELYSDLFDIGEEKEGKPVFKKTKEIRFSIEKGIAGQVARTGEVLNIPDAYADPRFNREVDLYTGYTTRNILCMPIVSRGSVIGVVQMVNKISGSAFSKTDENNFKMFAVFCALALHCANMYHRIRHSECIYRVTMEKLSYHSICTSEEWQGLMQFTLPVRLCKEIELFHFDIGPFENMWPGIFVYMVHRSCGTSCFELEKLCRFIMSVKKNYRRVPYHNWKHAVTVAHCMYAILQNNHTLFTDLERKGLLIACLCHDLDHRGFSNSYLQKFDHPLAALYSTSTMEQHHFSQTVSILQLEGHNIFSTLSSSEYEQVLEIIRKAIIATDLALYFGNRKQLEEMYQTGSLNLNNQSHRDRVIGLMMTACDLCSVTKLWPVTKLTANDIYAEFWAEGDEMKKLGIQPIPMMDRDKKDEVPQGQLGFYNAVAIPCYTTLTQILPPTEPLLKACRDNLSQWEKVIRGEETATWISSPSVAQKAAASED
Sequence of full length human PDE10A2 (Q9Y233 715-1055): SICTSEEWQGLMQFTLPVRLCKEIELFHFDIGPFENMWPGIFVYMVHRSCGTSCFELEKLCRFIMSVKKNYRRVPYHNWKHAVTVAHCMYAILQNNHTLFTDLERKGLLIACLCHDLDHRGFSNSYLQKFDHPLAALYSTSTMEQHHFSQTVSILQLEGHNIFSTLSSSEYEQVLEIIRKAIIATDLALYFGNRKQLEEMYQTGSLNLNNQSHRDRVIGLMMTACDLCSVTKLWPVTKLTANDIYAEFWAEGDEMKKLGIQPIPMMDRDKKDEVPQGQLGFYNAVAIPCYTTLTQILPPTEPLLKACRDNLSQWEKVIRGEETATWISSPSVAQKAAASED
Sequence of Iks (P51787 whole entry): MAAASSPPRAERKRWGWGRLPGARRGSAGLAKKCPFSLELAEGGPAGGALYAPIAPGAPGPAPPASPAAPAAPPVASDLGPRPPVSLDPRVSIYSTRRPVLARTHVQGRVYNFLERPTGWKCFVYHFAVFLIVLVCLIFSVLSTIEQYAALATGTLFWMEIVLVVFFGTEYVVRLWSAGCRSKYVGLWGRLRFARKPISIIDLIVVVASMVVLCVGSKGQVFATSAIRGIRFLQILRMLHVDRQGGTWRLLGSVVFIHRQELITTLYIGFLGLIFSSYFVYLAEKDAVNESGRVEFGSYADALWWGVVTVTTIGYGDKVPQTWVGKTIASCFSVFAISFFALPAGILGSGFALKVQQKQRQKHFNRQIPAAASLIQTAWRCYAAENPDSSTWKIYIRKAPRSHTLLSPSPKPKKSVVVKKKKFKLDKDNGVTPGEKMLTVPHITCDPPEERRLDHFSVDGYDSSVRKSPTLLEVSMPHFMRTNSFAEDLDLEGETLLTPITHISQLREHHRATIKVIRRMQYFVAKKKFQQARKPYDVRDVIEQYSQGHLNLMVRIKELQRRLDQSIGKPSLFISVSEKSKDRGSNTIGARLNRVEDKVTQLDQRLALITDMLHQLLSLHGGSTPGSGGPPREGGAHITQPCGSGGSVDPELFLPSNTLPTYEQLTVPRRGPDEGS

For `Cc1c(Cl)nc(C2CC2)nc1Cl` [Compound 1], the “LBE (ligand binding efficiency)” value (Human PDE10A2) was 0.57.

With `COc1cc2c(cc1OC)C(=O)C(CC1CCN(Cc3ccccc3)CC1)C2` (stereo not shown) [donepezil, reference compound] the novel objection recognition ([1]; positive control 0.56 mg/kg) was “significantly improved recognition”.

In the case of `Cc1ccc([C@H]2C[C@@H]2COc2cc(NCc3nnc(C)s3)nc(C)n2)nc1` [Compound 18, 2-Methyl-N-((5-methyl-1,3,4-thiadiazol-2-yl)methyl)-6-(((1S,2S)-2-(5-methylpyridin-2-yl)cyclopropyl)methoxy)pyrimidin-4-amine], the “effect on circulating levels of prolactin” value [2] is listed as “lack of effect”, the “enzyme occupancy at which efficacy was observed (and above)” value [3] is listed as “approximately 25%” and the “antipsychotic efficacy, initial proof of concept” value [4] is listed as “evidence for antipsychotic efficacy”. The “microbial mutagenesis (5-strain Ames test)” value (5-strain Ames test) was “negative”, the “LBE (ligand binding efficiency)” value (Human PDE10A2) was 0.54 and the “LLE (ligand-lipophilicity efficiency)” value (Human PDE10A2) was 7.8. For the same compound, the “enzyme occupancy at which significant effects were achieved (and above)” value ([1]; novel objection recognition, striatal occupancy derived from plasma exposures) was “approximately 29%”, the novel objection recognition ([1]; 0.16 and 0.25 mg/kg PO) was “efficacious” and the novel objection recognition ([1]; 0.16 and 0.25 mg/kg PO, listed as MK-8189 (18)) was “significantly improved recognition”. The “chromosomal aberrations in Chinese hamster ovary cells” value [5] was “negative”, the weight gain (Weight gain in rats) was “reduced weight gain” and the EC50 (PDE10A) was 52 nM. The “maximal enzyme occupancy in the rat striatum” value (PDE10A; PO, higher plasma concentrations) was “full enzyme occupancy”, the “therapeutic window between antipsychotic-like effects and catalepsy” value (catalepsy in the rats) was “larger therapeutic window” and the IC50 (Iks) was > 30000 nM. For the same compound, the Papp (Passive permeability) was 35.4 to 42.6 ×10⁻⁶ cm/s, the on-rate [6] was ~8.0 × 10^7 M^–1·s^–1 and the reversibility of binding [6] was “completely reversible”. The “in vitro half-life on the enzyme” value ([6]; 25 °C) was ~6.7 min and the PDE selectivity [7] was > 500,000.

From PMC9884086 (Journal of Medicinal Chemistry, 2023)
